{
  "source": "ChEMBL document CHEMBL1138497",
  "about": "“Design and synthesis of small molecule glycerol 3-phosphate acyltransferase inhibitors” (J Med Chem, 2009)",
  "data": [
    {"assay": "Inhibition of mitochondrial glycerol 3-phosphate acyltransferase by liquid scintillation counting", "how_it_was_run": "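Mitochondrial GPAT preparation added to start reaction in mixture of 14C-labelled glycerol 3-phosphate and palmitoyl-CoA with a range of inhibitor concentrations; acylation quantified by scintillation counting. Triplicate points; IC50 taken as inhibitor level giving 50% of activity seen with DMSO vehicle alone.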", "units": {"IC50": "µM"}, "values": [
      {"compound": "CCCCCS(=O)(=O)Nc1cccc(CP(=O)(O)O)c1", "IC50": 141},
      {"compound": "O=C(O)c1ccc(NS(=O)(=O)CCc2ccccc2)cc1", "IC50": 206},
      {"compound": "CCCCCCCCCS(=O)(=O)Nc1ccccc1CP(=O)(O)O", "IC50": 81.1},
      {"compound": "O=C(O)c1ccc(NS(=O)(=O)c2ccc(Cl)cc2)cc1", "IC50": 108},
      {"compound": "CCCCCCCCS(=O)(=O)Nc1ccc(F)cc1C(=O)O", "IC50": 89},
      {"compound": "CCCCCCCCCS(=O)(=O)NCc1ccc(C(=O)O)cc1", "IC50": 129},
      {"compound": "O=C(O)c1ccc(NS(=O)(=O)Cc2ccccc2)cc1", "IC50": 221},
      {"compound": "CCCCCCCCCS(=O)(=O)Nc1ccc(C(=O)O)cc1", "IC50": 88.9},
      {"compound": "CCCCCS(=O)(=O)Nc1ccc(CP(=O)(O)O)cc1", "IC50": 148},
      {"compound": "O=C(O)c1cccc(NS(=O)(=O)Cc2ccccc2)c1", "IC50": 178},
      {"compound": "O=C(O)c1ccccc1NS(=O)(=O)Cc1ccccc1", "IC50": 140},
      {"compound": "CCCCCCCCCS(=O)(=O)Nc1ccc(CP(=O)(O)O)cc1", "IC50": 81.3},
      {"compound": "CCCCCCCCCS(=O)(=O)Nc1cccc(C(=O)O)c1", "IC50": 73.9},
      {"compound": "CCCCCCCCCS(=O)(=O)Nc1cccc(CP(=O)(O)O)c1", "IC50": 62.8},
      {"compound": "CCCCCCCCCS(=O)(=O)NCc1cccc(C(=O)O)c1", "IC50": 83.5},
      {"compound": "CCCCCCCCCCCCCCCCS(=O)(=O)Nc1ccccc1C(=O)O", "IC50": 18.3},
      {"compound": "CCCCCS(=O)(=O)NCc1ccccc1C(=O)O", "IC50": 217},
      {"compound": "CCCCCCCCCCCCCCS(=O)(=O)Nc1ccccc1C(=O)O", "IC50": 17.4},
      {"compound": "O=C(O)c1cccc(NS(=O)(=O)c2ccccc2)c1", "IC50": 138},
      {"compound": "O=C(O)c1ccccc1NS(=O)(=O)c1ccccc1", "IC50": 146},
      {"compound": "O=C(O)c1cccc(NS(=O)(=O)CCc2ccccc2)c1", "IC50": 164},
      {"compound": "CCCCCCCCS(=O)(=O)Nc1ccc(P(=O)(O)O)cc1", "IC50": 95.3},
      {"compound": "CCCCCS(=O)(=O)Nc1ccccc1CP(=O)(O)O", "IC50": 129},
      {"compound": "CCCCCCCCCS(=O)(=O)NCc1ccccc1C(=O)O", "IC50": 66.5},
      {"compound": "CCCCCCCCS(=O)(=O)Nc1ccc(O)cc1C(=O)O", "IC50": 116},
      {"compound": "CCCCCCCCS(=O)(=O)Nc1cccc(P(=O)(O)O)c1", "IC50": 72.4},
      {"compound": "CS(=O)(=O)Nc1ccccc1C(=O)O", "IC50": 132},
      {"compound": "O=C(O)c1ccccc1NS(=O)(=O)c1ccc(Cl)cc1", "IC50": 107},
      {"compound": "CCCCCCCCCS(=O)(=O)Nc1ccccc1C(=O)O", "IC50": 24.7},
      {"compound": "O=C(O)c1ccc(NS(=O)(=O)c2ccccc2)cc1", "IC50": 151},
      {"compound": "CCCCCCCCCS(=O)(=O)Nc1ccc(Cl)cc1C(=O)O", "IC50": 31.8},
      {"compound": "CCCCCS(=O)(=O)NCc1cccc(C(=O)O)c1", "IC50": 310},
      {"compound": "O=C(O)c1ccccc1NS(=O)(=O)CCc1ccccc1", "IC50": 152},
      {"compound": "CCCCCS(=O)(=O)NCc1ccc(C(=O)O)cc1", "IC50": 252},
      {"compound": "CCCCCCCCS(=O)(=O)Nc1ccccc1P(=O)(O)O", "IC50": 73.6},
      {"compound": "O=C(O)c1cccc(NS(=O)(=O)c2ccc(Cl)cc2)c1", "IC50": 75.7}
    ]}
  ]
}
